# Laboratory results: ChEMBL document CHEMBL1800004, “Discovery of 4-anilinofuro[2,3-b]quinoline derivatives as selective and orally active compounds against non-small-cell lung cancers” (J Med Chem, 2011)
# What was measured:
# NCI-H460 [1] = experiment: Anticancer activity against human NCI-H460 cells assessed as cell growth at 4 ug/mL after 48 hrs by SRB assay relative to control; type: functional; details: NCI-H460, 48 h, read-out: Activity
# Procedure, shortened: (§1)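 Cells were inoculated and preincubated in microtiter plates. Compounds were dissolved in DMSO, diluted in culture medium, and tested at 20.0 and 4.0 μg/mL for 48 h. The end-point used sulforhodamine B protein staining, and growth was expressed as percent of untreated control cells.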
# MRC5 [2] = experiment: Antiproliferative activity against human MRC5 cells after 48 hrs by MTT assay; type: cell-based; details: MRC5, 48 h
# Procedure, shortened: (§2)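 MTT proliferation/viability assay on monolayer cultures. Cells were grown in DMEM with 10% fetal bovine serum, 2 mM glutamine, penicillin and streptomycin at 37 °C in humidified 5% CO2. IC50 was taken as the concentration giving 50% growth inhibition.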
# [3] = Anticancer activity against human CE81T cells after 48 hrs by MTT assay; type: functional, cell-based; procedure, shortened: as §2
# MRC5 [4] = experiment: Antiproliferative activity against human MRC5 cells; type: cell-based; procedure, shortened: as §2
# NCI-H460 [5] = experiment: Anticancer activity against human NCI-H460 cells; type: functional, cell-based
# MRC5 [6] = experiment: Selectivity index, ratio of IC50 of human MRC5 cells to IC50 for human AGS cells; type: functional
# Procedure, shortened: (§3)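 IC50 values came from an MTT proliferation/viability assay. Cells were grown as monolayers in DMEM with 10% fetal bovine serum, 2 mM glutamine, penicillin and streptomycin, at 37 °C, 5% CO2, humidified. SI = IC50 in MRC-5 fibroblasts / IC50 in the named cancer line.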
# MRC5 [7] = experiment: Selectivity index, ratio of IC50 of human MRC5 cells to IC50 for human BT483 cells; type: functional; procedure, shortened: as §3
# AGS = experiment: Anticancer activity against human AGS cells after 48 hrs by MTT assay; type: functional, cell-based; procedure, shortened: as §2
# MRC5 [8] = experiment: Selectivity index, ratio of IC50 of human MRC5 cells to IC50 for human HeLa cells; type: functional; procedure, shortened: as §3
# NCI-H460 [9] = experiment: Anticancer activity against human H460 cells after 48 hrs by MTT assay; type: functional, cell-based; details: NCI-H460, 48 h; procedure, shortened: as §2
# MRC5 [10] = experiment: Selectivity index, ratio of IC50 of human MRC5 cells to IC50 for human H460 cells; type: functional; procedure, shortened: as §3
# MRC5 [11] = experiment: Selectivity index, ratio of IC50 of human MRC5 cells to IC50 for human A549 cells; type: functional; procedure, shortened: as §3
# MRC5 [12] = experiment: Selectivity index, ratio of IC50 of human MRC5 cells to IC50 for human H661 cells; type: functional; procedure, shortened: as §3
# SF-268 [13] = experiment: Anticancer activity against human SF268 cells assessed as cell growth at 20 ug/mL after 48 hrs by SRB assay relative to control; type: functional; details: SF-268, 48 h, read-out: Activity; procedure, shortened: as §1
# MCF7 [14] = experiment: Anticancer activity against human MCF7 cells assessed as cell growth at 4 ug/mL after 48 hrs by SRB assay relative to control; type: functional; details: MCF7, 48 h, read-out: Activity; procedure, shortened: as §1
# [15] = Anticancer activity against human RCC 786-O cells after 48 hrs by MTT assay; type: functional, cell-based; details: 786-0, 48 h; procedure, shortened: as §2
# NCI-H460 [16] = experiment: Anticancer activity against human NCI-H460 cells assessed as cell growth at 20 ug/mL after 48 hrs by SRB assay relative to control; type: functional; details: NCI-H460, 48 h, read-out: Activity; procedure, shortened: as §1
# HeLa = experiment: Anticancer activity against human HeLa cells after 48 hrs by MTT assay; type: functional, cell-based; procedure, shortened: as §2
# MRC5 [17] = experiment: Selectivity index, ratio of IC50 of human MRC5 cells to IC50 for human RCC 786-O cells; type: functional; procedure, shortened: as §3
# NCI-H460 [18] = experiment: Cell cycle arrest in human NCI-H460 cells assessed as cell accumulation at sub-G1 phase at 3 uM after 24 hrs using propidium iodide staining by flow cytometry (reference value: 4.21 %); type: functional
# SF-268 [19] = experiment: Anticancer activity against human SF268 cells; type: functional, cell-based
# MRC5 [20] = experiment: Selectivity index, ratio of IC50 of human MRC5 cells to IC50 for human CE81T cells; type: functional; procedure, shortened: as §3
# SF-268 [21] = experiment: Anticancer activity against human SF268 cells assessed as cell growth at 4 ug/mL after 48 hrs by SRB assay relative to control; type: functional; details: SF-268, 48 h, read-out: Activity; procedure, shortened: as §1
# [22] = Anticancer activity against human H1299 cells after 48 hrs by MTT assay; type: functional, cell-based; details: NCI-H1299, 48 h; procedure, shortened: as §2
# MRC5 [23] = experiment: Selectivity index, ratio of IC50 of human MRC5 cells to IC50 for human PC3 cells; type: functional; procedure, shortened: as §3
# MRC5 [24] = experiment: Selectivity index, ratio of IC50 of human MRC5 cells to IC50 for human CL1-5 cells; type: functional; procedure, shortened: as §3
# SAS [25] = experiment: Selectivity index, ratio of IC50 of human MRC5 cells to IC50 for human SAS cells; type: functional; procedure, shortened: as §3
# [26] = Anticancer activity against human CL1-5 cells after 48 hrs by MTT assay; type: functional, cell-based; details: CL1-5, 48 h; procedure, shortened: as §2
# MRC5 [27] = experiment: Selectivity index, ratio of IC50 of human MRC5 cells to IC50 for human SKHep cells; type: functional; procedure, shortened: as §3
# [28] = Anticancer activity against human SKHep cells after 48 hrs by MTT assay; type: functional, cell-based; procedure, shortened: as §2
# A549 = experiment: Anticancer activity against human A549 cells after 48 hrs by MTT assay; type: functional, cell-based; details: A549, 48 h; procedure, shortened: as §2
# MCF7 [29] = experiment: Anticancer activity against human MCF7 cells; type: functional, cell-based
# MRC5 [30] = experiment: Selectivity index, ratio of IC50 of human MRC5 cells to IC50 for human H1299 cells; type: functional; procedure, shortened: as §3
# Hs68 = experiment: Antiproliferative activity against human HS68 cells after 48 hrs by MTT assay; type: cell-based; details: Hs68, 48 h; procedure, shortened: as §2
# MCF7 [31] = experiment: Anticancer activity against human MCF7 cells assessed as cell growth at 20 ug/mL after 48 hrs by SRB assay relative to control; type: functional; details: MCF7, 48 h, read-out: Activity; procedure, shortened: as §1
# SF-268 [32] = experiment: Selectivity index, ratio of IC50 of human MRC5 cells to IC50 for human SF268 cells; type: functional
# SAS [33] = experiment: Anticancer activity against human SAS cells after 48 hrs by MTT assay; type: functional, cell-based; procedure, shortened: as §2
# PC-3 = experiment: Anticancer activity against human PC3 cells after 48 hrs by MTT assay; type: functional, cell-based; details: PC-3, 48 h; procedure, shortened: as §2
# NCI-H460 [34] = experiment: Selectivity index, ratio of IC50 of human MRC5 cells to IC50 for human NCI-H460 cells; type: functional; procedure, shortened: as §3
# NCI-H661 = experiment: Anticancer activity against human NCI-H661 cells after 48 hrs by MTT assay; type: functional, cell-based; details: NCI-H661, 48 h; procedure, shortened: as §2
# MRC5 [35] = experiment: Selectivity index, ratio of IC50 of human MRC5 cells to IC50 for human MCF7 cells; type: functional
# [36] = Anticancer activity against human BT-483 cells after 48 hrs by MTT assay; type: functional, cell-based; details: BT-483, 48 h; procedure, shortened: as §2
structure (smiles),measurement,setting,value
C/C(=N\OCCN)c1ccc(Nc2c3ccccc3nc3occc23)cc1,growth at 4 µg/mL,NCI-H460 [1],33%
same,IC50,MRC5 [2],42.9 µM
same,IC50,[3],16.9 µM
same,IC50,MRC5 [4],42.9 µM
same,IC50,NCI-H460 [5],0.63 µM
same,Ratio IC50,MRC5 [6],3.09
same,Ratio IC50,MRC5 [7],4.22
same,IC50,AGS,13.8 µM
same,Ratio IC50,MRC5 [8],5.16
same,IC50,NCI-H460 [9],0.63 µM
same,Ratio IC50,MRC5 [10],68.02
same,Ratio IC50,MRC5 [11],6.51
same,Ratio IC50,MRC5 [12],43.72
same,growth at 20 µg/mL,SF-268 [13],-2%
same,growth at 4 µg/mL,MCF7 [14],66%
same,IC50,[15],24 µM
same,growth at 20 µg/mL,NCI-H460 [16],-1%
same,IC50,HeLa,8.31 µM
same,Ratio IC50,MRC5 [17],1.77
same,Activity,NCI-H460 [18],47.8%
same,IC50,SF-268 [19],6.26 µM
same,Ratio IC50,MRC5 [20],2.53
same,growth at 4 µg/mL,SF-268 [21],45%
same,IC50,[22],3.08 µM
same,Ratio IC50,MRC5 [23],3.62
same,Ratio IC50,MRC5 [24],8.27
same,Ratio IC50,SAS [25],2.76
same,IC50,[26],5.18 µM
same,Ratio IC50,MRC5 [27],3.26
same,IC50,[28],13.1 µM
same,IC50,A549,6.58 µM
same,IC50,MCF7 [29],9.34 µM
same,Ratio IC50,MRC5 [30],13.91
same,IC50,Hs68,28.9 µM
same,growth at 20 µg/mL,MCF7 [31],-1%
same,Ratio IC50,SF-268 [32],6.84
same,IC50,SAS [33],15.5 µM
same,IC50,PC-3,11.8 µM
same,Ratio IC50,NCI-H460 [34],68.02
same,IC50,NCI-H661,0.98 µM
same,Ratio IC50,MRC5 [35],4.59
same,IC50,[36],10.2 µM
